Source: ChEMBL document CHEMBL1141674, “Effects of 3-(4'-geranyloxy-3'-methoxyphenyl)-2-trans propenoic acid and its ester derivatives on biofilm formation by two oral pathogens, Porphyromonas gingivalis and Streptococcus mutans” (2008)
In brackets after ≈: the same amount, converted by molar mass. Activity calls are given as the source filed them. The calls are words filed in the database; no cut-off is given here.

What was measured:
Porphyromonas gingivalis [1] = experiment: Antimicrobial activity against Porphyromonas gingivalis ATCC 33277 assessed as bacterial growth at 62.5 ug/ml after 4 hrs by XTT assay relative to control; format: functional; conditions: in the assay text read “after 48 hrs by absorbance at 660 nm” for “after 4 hrs by XTT assay”
Porphyromonas gingivalis [2] = experiment: Antimicrobial activity against Porphyromonas gingivalis ATCC 33277 assessed as bacterial growth at 31.2 ug/ml after 4 hrs by XTT assay relative to control; format: functional; conditions: in the assay text read “after 48 hrs by absorbance at 660 nm” for “after 4 hrs by XTT assay”
Porphyromonas gingivalis [3] = experiment: Antimicrobial activity against Porphyromonas gingivalis ATCC 33277 assessed as bacterial growth at 15.6 ug/ml after 4 hrs by XTT assay relative to control; format: functional; conditions: in the assay text read “after 48 hrs by absorbance at 660 nm” for “after 4 hrs by XTT assay”
Porphyromonas gingivalis [4] = experiment: Antimicrobial activity against Porphyromonas gingivalis ATCC 33277 assessed as bacterial growth at 7.8 ug/ml after 4 hrs by XTT assay relative to control; format: functional
How it was run: (§1)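 P. gingivalis biofilms were pre-grown for 48 h (24 h THB-HK culture diluted to OD660 0.07, 37 °C, anaerobic). They were then exposed to compound dilutions for 4 h at 37 °C under anaerobiosis. Viability was read by XTT reduction: fresh reagent of 12.5 parts XTT (1 mg/ml stock in PBS) to 1 part menadione (1 mM stock in acetone), 1 h at 37 °C, A490.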

Porphyromonas gingivalis [5] = experiment: Antimicrobial activity against Porphyromonas gingivalis ATCC 33277 assessed as bacterial growth at 3.9 ug/ml after 4 hrs by XTT assay relative to control; format: functional; how it was run: as §1
Streptococcus mutans [6] = experiment: Antimicrobial activity against Streptococcus mutans ATCC 25175 assessed as effect on bacterial growth after 4 hrs by XTT assay relative to control; format: functional, organism-based
Porphyromonas gingivalis [7] = experiment: Antimicrobial activity against Porphyromonas gingivalis ATCC 33277 assessed as bacterial growth at 125 ug/ml after 48 hrs by absorbance at 660 nm relative to control
Porphyromonas gingivalis [8] = experiment: Antimicrobial activity against Porphyromonas gingivalis ATCC 33277 assessed as bacterial growth at 125 ug/ml after 4 hrs by XTT assay relative to control; format: functional; conditions: in the assay text read “after 48 hrs by absorbance at 660 nm” for “after 4 hrs by XTT assay”
Porphyromonas gingivalis [9] = experiment: Antimicrobial activity against Porphyromonas gingivalis ATCC 33277 assessed as bacterial growth at 31.2 ug/ml after 48 hrs by absorbance at 660 nm relative to control
Streptococcus mutans [10] = experiment: Antimicrobial activity against Streptococcus mutans ATCC 25175 assessed as inhibition of biofilm formation at 3.9 ug/ml after 48 hrs; format: functional, organism-based
Porphyromonas gingivalis [11] = experiment: Antimicrobial activity against Porphyromonas gingivalis ATCC 33277 assessed as inhibition of biofilm formation at 31.3 ug/ml after 48 hrs; format: functional; parameters: scale not given: the % may be the effect or the level left
How it was run: (§2)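 A 24 h P. gingivalis culture in THB-HK was diluted to OD660 0.07 and mixed 1:1 with serial compound dilutions in THB-HK; untreated wells served as controls. Plates were held 48 h at 37 °C anaerobically and growth was read at A660. Washed biofilms were stained with 0.04% crystal violet for 15 min, eluted with 95% ethanol and read at A550. Triplicates; mean ± SD of two independent experiments.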

Porphyromonas gingivalis [12] = experiment: Antimicrobial activity against Porphyromonas gingivalis ATCC 33277 assessed as bacterial growth at 15.6 ug/ml after 48 hrs by absorbance at 660 nm relative to control
Porphyromonas gingivalis [13] = experiment: Antimicrobial activity against Porphyromonas gingivalis ATCC 33277 assessed as inhibition of biofilm formation after 48 hrs; format: functional; conditions: ATCC 33277, 48 h; how it was run: as §2
Streptococcus mutans [14] = experiment: Antimicrobial activity against Streptococcus mutans ATCC 25175 assessed as inhibition of biofilm formation after 48 hrs; format: functional; conditions: ATCC 25175, 48 h
Porphyromonas gingivalis [15] = experiment: Antimicrobial activity against Porphyromonas gingivalis ATCC 33277 assessed as bacterial growth at 62.5 ug/ml after 48 hrs by absorbance at 660 nm relative to control

| MIC (Porphyromonas gingivalis [13]) | MIC (Streptococcus mutans [14]) | SMILES | Activity (Porphyromonas gingivalis [1]) | Activity (Porphyromonas gingivalis [2]) | Activity (Porphyromonas gingivalis [3]) | Activity (Porphyromonas gingivalis [4]) | Activity (Porphyromonas gingivalis [5]) | Activity (Streptococcus mutans [6]) | Activity (Porphyromonas gingivalis [7]) | Activity (Porphyromonas gingivalis [8]) | Activity (Porphyromonas gingivalis [9]) | Activity (Streptococcus mutans [10]) | Activity (Porphyromonas gingivalis [11]) | Activity (Porphyromonas gingivalis [12]) | Activity (Porphyromonas gingivalis [15]) |
| --- | --- | --- | --- | --- | --- | --- | --- | --- | --- | --- | --- | --- | --- | --- | --- |
| – | – | O=C1C=C(O)C(=O)c2ccccc21 [LAWSONE] | 79% | 86% | 92% | 100% | 103% | inactive | 49% | – | – | – | – | – | – |
| – | – | COc1cc(/C=C/C(=O)OC2=CC(=O)c3ccccc3C2=O)ccc1OC/C=C(\C)CCC=C(C)C | 16% | – | 105% | 124% | 110% | inactive | – | 17% | 34% | – | – | – | – |
| – | – | COc1cc(/C=C/C(=O)Oc2ccccc2OC)ccc1OC/C=C(\C)CCC=C(C)C | 25% | 28% | 22% | 25% | 61% | inactive | – | 32% | – | – | – | – | – |
| – | – | Oc1ccc(O)cc1 [HYDROQUINONE] | 13% | 17% | 15% | 27% | 45% | inactive | 14% | – | – | – | – | – | – |
| – | – | COc1cc(/C=C/C(=O)O)ccc1OC/C=C(\C)CCC=C(C)C | 9% | 15% | – | 68% | 81% | inactive | – | 13% | – | Active | 80% | 34% | – |
| 6 µM (≈ 3.03 µg/mL) | 3 µM (≈ 1.52 µg/mL) | N=C(NCCCCCCNC(=N)NC(=N)Nc1ccc(Cl)cc1)NC(=N)Nc1ccc(Cl)cc1 [CHLORHEXIDINE] | – | – | – | – | – | – | – | – | – | – | – | – | – |
| – | – | COC(=O)c1ccc(OC(=O)/C=C/c2ccc(OC/C=C(\C)CCC=C(C)C)c(OC)c2)c(OC)c1 | – | 72% | 76% | 87% | 98% | inactive | 40% | – | – | – | – | – | 49% |
